Test results published in ChEMBL document CHEMBL3232875, “Prenylated benzoylphloroglucinols and xanthones from the leaves of Garcinia oblongifolia with antienteroviral activity” (J Nat Prod, 2014).

How the values were obtained:
[1] = Antiviral activity against Enterovirus 71 BrCr infected in African green monkey Vero cells assessed as inhibition of virus-induced cytopathic effect after 4 days by MTT assay; format: functional, cell-based, Human enterovirus 71 (strain BRCR)
Procedure, shortened: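 EV71 strain BrCr grown in Vero cells kept in DMEM with 2% FBS; titer by TCID50 end-point dilution. Vero cells inoculated with 100 × TCID50 virus plus serially diluted compounds (DMSO stocks); ribavirin positive control. After four days, morphology checked by light microscopy and viability by MTT to give CPE inhibition rate; IC50 by Forecast function. Mean ± SD, three independent assays, quadruplicate per concentration.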

[2] = Cytotoxicity against African green monkey Vero cells after 4 days by MTT assay; format: cell-based; conditions: chlorocebus sabaeus
Procedure, shortened: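 Vero cells treated or untreated with serially diluted compounds (100 mM DMSO stocks) for four days, viability read by MTT; CC50 calculated by Forecast function. Mean ± SD of three independent assays, each concentration in quadruplicate.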

[3] = Selectivity index, ratio of CC50 for African green monkey Vero cells to IC50 for Enterovirus 71 BrCr; format: functional
Procedure, shortened: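 SI computed as CC50 (Vero, 4-day MTT) divided by IC50 (EV71 BrCr CPE inhibition, 100 × TCID50, 4-day MTT) for each compound.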

[4] = Enterovirus A, Vero, 96 h, read-out: IC50

SMILES | IC50 ([1]; vero) | other results
CC(C)=CCC/C(C)=C/C[C@H]1C[C@@]2(CC=C(C)C)C(=O)[C@](CC=C(C)C)(C(=O)C(C(=O)c3cccc(O)c3)=C2O)C1(C)C | Not Active | –
CC(C)=CCC/C(C)=C/C[C@@H]1C[C@@]2(CC=C(C)C)C(=O)C(OC(=O)c3ccccc3)=C(O)[C@H](C2=O)C1(C)C | – | CC50 at 96 h [2]: 37.8 µM; Ratio CC50/IC50 [3]: 2.4; IC50 [1, 4]: 16.1 µM
COc1c(CC=C(C)C)c(O)c2c(=O)c3ccc(O)c(O)c3oc2c1CC=C(C)C [DULXANTHONE B] | Not Active | –
C=C(C)[C@H](O)CC/C(C)=C/C[C@H]1C[C@@]2(CC=C(C)C)C(=O)[C@](CC=C(C)C)(C(=O)C(C(=O)c3ccc(O)c(O)c3)=C2O)C1(C)C | Not Active | –
CC(C)=CCC/C(C)=C/C[C@H]1C[C@@]23C[C@H](O)C(C)(C)OC2=C(C(=O)c2ccccc2)C(=O)[C@H](C3=O)C1(C)C | Not Active | –
CC(=O)C[C@H]1[C@@H]2C[C@]3(CC=C(C)C)C(=O)[C@@]1(C(=O)c1ccccc1)C(=O)[C@@](CC=C(C)C)(C3=O)C2(C)C | – | CC50 at 96 h [2]: 47 µM; Ratio CC50/IC50 [3]: 1.5; IC50 [1, 4]: 31.1 µM
CC(C)=CCC/C(C)=C/C[C@H]1C[C@@]23C[C@@H](C(C)(C)O)OC2=C(C(=O)c2ccccc2)C(=O)[C@H](C3=O)C1(C)C | Not Active | –
CC(C)=CCC/C(C)=C/C[C@@H]1C[C@]2(CC=C(C)C)C(=O)[C@@](CC=C(C)C)(C(=O)C(C(=O)c3ccc(O)c(O)c3)=C2O)[C@@]1(C)CCC=C(C)C [OBLONGIFOLIN C] | Not Active | –
C=C(C)C(=O)CC/C(C)=C/C[C@@H]1C[C@@]2(CC=C(C)C)C(=O)[C@H](C(=O)C(C(=O)c3ccccc3)=C2O)C1(C)C | Not Active | –
COc1cc(O)c2c(=O)c3c(O)cc(O)c(OC)c3oc2c1 | Not Active | –
C=C(C)[C@@H](O)CC/C(C)=C/C[C@@H]1C[C@@]2(CC=C(C)C)C(=O)[C@H](C(=O)C(C(=O)c3ccccc3)=C2O)C1(C)C | Not Active | –
CC(C)=CC[C@@]12C[C@@H](C)C(C)(C)[C@@H](C(=O)C(C(=O)c3ccccc3)=C1O)C2=O | Not Active | –
C=C(CCC=C(C)C)C(=O)C[C@H]1C[C@@]2(CC=C(C)C)C(=O)[C@H](C(=O)C(C(=O)c3ccccc3)=C2O)C1(C)C | Not Active | –
COc1cc(O)c2c(=O)c3cc(CC=C(C)C)c(O)c(O)c3oc2c1C/C=C(\C)CCC=C(C)C | Not Active | –
CC(C)=CCC/C(C)=C/C[C@@H]1C[C@@]2(CC=C(C)C)C(=O)[C@H](C(=O)C(C(=O)c3ccccc3)=C2O)C1(C)C | Not Active | –
CC(=O)C[C@@H]1[C@@H]2C[C@]3(CC=C(C)C)C(=O)[C@@]1(C(=O)c1ccc(O)c(O)c1)C(=O)[C@@](CC=C(C)C)(C3=O)C2(C)C | Not Active | –
NC(=O)c1ncn([C@@H]2O[C@H](CO)[C@@H](O)[C@H]2O)n1 [RIBAVIRIN] | – | CC50 at 96 h [2]: > 1000 µM; Ratio CC50/IC50 [3]: >4; IC50 [1, 4]: 253 µM
